Experimental data: ChEMBL document CHEMBL4177705, “Antiplasmodial alkaloids from bulbs of Amaryllis belladonna Steud” (Bioorg Med Chem Lett, 2018); call rule not given here

test system: A2780; assay: Cytotoxicity against human A2780 cells; format: cell-based; conditions: Homo sapiens, A2780; read-out: IC50
Outline: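 Antiproliferative assay on the A2780 ovarian cell line, reported as IC50 in µM.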

Structure (SMILES)	IC50
COc1c2c(cc3c1OCO3)[C@@]13CC[N@@](C2)[C@@H]1[C@H](O)[C@H](OC)C[C@H]3O	> 60 µM
COc1c2c(cc3c1OCO3)[C@]13C=C[C@H](OC)C[C@H]1[N@](C2)C[C@H]3OC(C)=O	> 60 µM
COc1c2c(cc3c1OCO3)[C@]13C=C[C@H](OC)C[C@H]1[N@](C2)C[C@H]3O	> 60 µM
CC(=O)O[C@@H]1CC=C2CCN3Cc4cc5c(cc4[C@H]1[C@@H]23)OCO5 [ACETYLCARANINE]	56 µM
COC1=CC(=O)[C@@]23CCN(Cc4c2cc2c(c4OC)OCO2)[C@@H]3C1 [DISTICHAMINE]	> 60 µM

same assay, conditions: a2780

Structure (SMILES)	IC50
O=c1c2cc3c(cc2c2cccc4ccn1c42)OCO3	Non-Toxic

test system: Plasmodium falciparum; assay: Antiplasmodial activity against chloroquine-resistant ring stage Plasmodium falciparum Dd2 after 72 hrs by SYBR green 1 dye based assay; format: functional, organism-based; conditions: not given

Structure (SMILES)	IC50
O=c1c2cc3c(cc2c2cccc4ccn1c42)OCO3	Not Active

same assay, conditions: Plasmodium falciparum, Dd2, 72 h; read-out: IC50

Structure (SMILES)	IC50
COc1c2c(cc3c1OCO3)[C@@]13CC[N@@](C2)[C@@H]1[C@H](O)[C@H](OC)C[C@H]3O	37 µM
COc1c2c(cc3c1OCO3)[C@]13C=C[C@H](OC)C[C@H]1[N@](C2)C[C@H]3OC(C)=O	35 µM
COc1c2c(cc3c1OCO3)[C@]13C=C[C@H](OC)C[C@H]1[N@](C2)C[C@H]3O	7.3 µM
CC(=O)O[C@@H]1CC=C2CCN3Cc4cc5c(cc4[C@H]1[C@@H]23)OCO5 [ACETYLCARANINE]	3.5 µM
C[C@@H]1CC[C@H]2[C@@H](C)C(=O)O[C@@H]3O[C@@]4(C)CC[C@@H]1[C@]32OO4 [ARTEMISININ]	0.0121 µM
COC1=CC(=O)[C@@]23CCN(Cc4c2cc2c(c4OC)OCO2)[C@@H]3C1 [DISTICHAMINE]	> 50 µM
